Screens deposited in PubChem by The Scripps Research Institute Molecular Screening Center.
Sampled rows, rich in hits. Any-hit rate of the full collection: about 2.7%.
OX1R antag-1 = OX1R (HCRTR1) antagonists, primary screen, fluorescence, CHO/OX1R cells, Fluo-8 calcium, orexin A; Orexin/Hypocretin receptor type 1 (Homo sapiens), O43613; Fluo-8 calcium fluorescence; inhibition, % at 5 µM; 330,000 compounds, 0.43% hits;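 active means inhibition above its plate's threshold, mean inhibition of all tested compounds on the plate plus 3 SD, cut at about 37% in these data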;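 further: 0% = orexin A challenge wells and 100% = SB-334867-A antagonist wells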
OX1R antag-2 = antagonists of human orexin 1 receptor (OX1R) | inhibition, % at 6.6 µM | OX1R-expressing cells, FRET antagonist read-out | 330,000 compounds, 1.8% hits | Orexin/Hypocretin receptor type 1 (Homo sapiens), O43613; in the data active means inhibition mostly above about 38%, no sharp cut-off; inactive means mostly below about 40%;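 further: 0% = agonist challenge alone and 100% = reference antagonist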
OXTR potentiate = human OXTR potentiators, primary screen, fluorescence, CHO-OTR cells, Fluo-8 calcium | Fluo-8 calcium fluorescence, potentiator mode; 0% = oxytocin EC15, 100% = EC100 | activation, % at 3 µM | Oxytocin receptor (Homo sapiens), P30559 | 320,000 compounds, 0.061% hits;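 active means activation above that plate's cutoff, the mean activation of tested compounds plus 3 SD, cut at about 6.6% in these data, passing the limit was not always enough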;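 further: 100% uses oxytocin at 75 nM as the full agonist control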
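Assay system: CHO cell line stably expressing human OTR | Also added: Oxytocin at about EC15, sub-maximal agonist stimulus | Times: Compound 6 min at room temperature before oxytocin, 100 s read | Measured by: Fluo-8 intracellular calcium fluorescence, ex 470-495, em 515-575 nm | Controls: EC15 oxytocin alone as 0%, 75 nM oxytocin as 100%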
OXTR agonist = human OXTR agonists, primary screen, fluorescence, CHO-OTR cells, Fluo-8 calcium; Oxytocin receptor (Homo sapiens), P30559; Fluo-8 calcium fluorescence; normalized: DMSO 0%, oxytocin 100%; activation, % at 3 µM; 320,000 compounds, 0.32% hits;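 active means activation above the mean of all tested compounds plus 3 SD, cutoff set per screening run, cut at about 20% in these data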;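 further: peak over basal fluorescence ratio from a 100 s FLIPR kinetic read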
V1R ag counter = agonists of human V1a receptor, primary screen, counter-screen for OXTR agonist project, fluorescence, CHO-V1R cells; Vasopressin V1a receptor (Homo sapiens), P37288; Fluo-8 calcium fluorescence, agonist mode; 0% DMSO, 100% 3 nM vasopressin; activation, % at 3 µM; 320,000 compounds, 0.25% hits;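 active means activation above the mean activation of all tested compounds plus 3 SD, per screening run, cut at about 20% in these data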;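 further: signal is peak over basal fluorescence ratio across a 100 second FLIPR read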
Target sequence (P37288 whole entry, looked up): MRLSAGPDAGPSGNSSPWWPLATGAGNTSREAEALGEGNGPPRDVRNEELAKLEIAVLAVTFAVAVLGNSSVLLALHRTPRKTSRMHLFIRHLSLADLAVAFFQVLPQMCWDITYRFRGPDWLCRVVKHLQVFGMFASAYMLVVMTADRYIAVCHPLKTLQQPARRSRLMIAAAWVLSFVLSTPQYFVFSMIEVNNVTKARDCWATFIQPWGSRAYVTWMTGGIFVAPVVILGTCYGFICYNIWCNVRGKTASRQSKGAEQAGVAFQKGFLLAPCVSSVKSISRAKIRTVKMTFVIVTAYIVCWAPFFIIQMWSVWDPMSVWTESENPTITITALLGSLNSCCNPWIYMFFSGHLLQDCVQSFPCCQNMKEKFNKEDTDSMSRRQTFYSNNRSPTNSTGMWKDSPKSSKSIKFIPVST
CHO parental Ca = ATP-evoked calcium signal inhibitors, parental CHO, primary screen, counter-screen for OX1R antagonist project, cell-based, fluorescence, Fluo-8 calcium dye. inhibition, % at 5.6 µM. 330,000 compounds, 0.63% hits. AID 463079, 2010. parental CHO-K1, ATP-induced calcium, Fluo-8 fluorescence;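 active means inhibition above that plate's mean sample inhibition plus 3 SD, cut at about 26% in these data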;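 further: 0% = ATP-challenged DMSO wells and 100% = DMSO wells without ATP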
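Material: parental CHO cells / Compound: single nominal dose of 5.6 µM per compound / Signal: Fluo-8 fluorescence / Replicates: singlicate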
* = called active by the depositor.

SMILES	OX1R antag-1	OX1R antag-2	OXTR potentiate	OXTR agonist	V1R ag counter	CHO parental Ca
COc1ccc2nc3cccc(OC)c3nc2c1	-18	42*	-1	-1	-1	-17
COc1cc(CN2CCCC(N3CCN(c4ccccc4C)CC3)C2)ccc1O (configuration not stated)	-12	14	-15	1	1	-18
O=C(NN1C(=O)/C(=C\c2ccc(O)c([N+](=O)[O-])c2)SC1=S)c1ccccc1Cl	-19	64*	-4	2	3	-7
CCOC(=O)c1cc2c(=O)n3ccccc3nc2n(CCCOC)c1=NC(C)=O	-14	51*	3	-1	0	-4
COc1ccc([C@@H]2CC=C(C(=O)O)[C@H](c3ccc(Br)cc3)N2S(=O)(=O)c2ccccc2C)cc1	-14	53*	-7	1	3	-19
CC(Oc1ccc(Br)cc1)C(=O)Nc1ccc(S(=O)(=O)N(C)C2CCN(C)CC2)cc1 (configuration not stated)	40	-4	-22	64*	47*	51*
O=C(CN1CCCC1c1cccs1)Nc1cccc(S(=O)(=O)N2CCCC2)c1 (configuration not stated)	5	32*	-4	2	4	-13
CCOc1ccc(NC(=S)N(CC)Cc2ccccc2)cc1	-28	12	-5	-2	0	4
Cc1cccc(C(=O)Nc2ccc(S(=O)(=O)Nc3nc(C)cc(C)n3)cc2)c1	-10	-15	-4	0	1	-10
Cc1cc(S(=O)(=O)NCc2ccccc2)ccc1OCC(=O)Nc1cccc([N+](=O)[O-])c1	53*	84*	-9	1	3	49*
COc1cc(C(=O)Nc2ccc([N+](=O)[O-])cn2)cc(OC)c1OC	-18	17	-8	0	1	-2
COc1ccc(N2CCN(Cc3nc4cc(Cl)ccc4c(=O)[nH]3)CC2)cc1	-14	24	0	1	0	-9
COc1cccc(C(=O)Nc2cccc(-c3nc4ncccc4o3)c2C)c1	-16	16	-14	0	0	-10
CCOc1ccc(NC(=O)CSc2nnnn2C2CCCC2)cc1	-19	10	4	0	1	-18
O=C(NCCC1CCCCN1S(=O)(=O)c1ccccc1)C(=O)NCc1ccc(F)cc1 (configuration not stated)	-26	16	-5	-1	5	-6
CC(/C=C/c1cccc([N+](=O)[O-])c1)=N/NC(=O)c1cccnc1	-15	44	-5	-1	0	-15
COc1ccccc1NC(=O)/C(=C\c1cccnc1)NC(=O)c1ccc(C)cc1	-37	13	-4	2	1	-2
CSc1nc(C)c(C(=O)C[n+]2ccccc2)cc1C#N	-17	21	1	1	-1	-4
O=C1C(=O)N(Cc2ccco2)C(c2cccs2)/C1=C(\O)c1cccc([N+](=O)[O-])c1 (configuration not stated)	-2	7	-1	-1	-1	10
O=C(CSc1ncc(-c2ccc(F)cc2)n1Cc1ccco1)Nc1ccc2c(c1)OCO2	29	43	-14	0	2	38*
O=C1c2ccc(-c3nc4ccccc4o3)cc2C(=O)N1Cc1cccnc1	-23	11	-5	1	0	-12
O=[N+]([O-])c1ccc(S(=O)(=O)c2cccc(C(F)(F)F)c2)nc1	31	40	-12	4	1	41*
COc1ccc(-c2oc3ncnc(NCCN4CCOCC4)c3c2-c2ccc(OC)cc2)cc1	-34	17	-3	-2	-1	-27
COCCn1c(=N)c(C(=O)NCCc2ccccc2)cc2c(=O)n3cccc(C)c3nc21	-15	43	-17	-1	0	-24
COc1ccc(C(=O)C2CCCN(C(=O)c3cc(C4CC4)[nH]n3)C2)c(C)c1 (configuration not stated)	-46	19	-8	7	7	-24
SMILES	OX1R antag-1	OX1R antag-2	OXTR potentiate	OXTR agonist	V1R ag counter	CHO parental Ca
O=S(=O)(Nc1cccc2ncccc12)c1cccs1	27	32	-2	0	2	40*
O=C(COC(=O)c1ccccc1Cc1ccccc1)Nc1ccc(SC(F)F)cc1	6	26	-8	2	3	42*
CCN1/C(=C/C=C/C=C/C=C/c2sc3ccccc3[n+]2CC)Sc2ccccc21	0	0	-12	0	0	1
Cc1ccc(SCC(=O)OCC(=O)N(C)CC(=O)Nc2ccc(F)cc2)cc1C	-26	17	-16	24*	23*	-25
O=C(NC1CC1)C1CCN(c2ncnc3c2sc2cccc(F)c23)CC1	-11	68*	-4	2	6	-12
CC(=O)Nc1cccc(-c2csc(Nc3cc(C)ccn3)n2)c1	-18	24	-12	0	2	-23
CCc1ccc(NC(=O)C(CC)c2ccccc2)cc1 (configuration not stated)	24	14	-8	27*	35*	39*
O=C(CN(C(=O)c1csnn1)c1ccc(Cl)cc1)NCCc1ccccc1	-19	26	-10	0	1	-19
CSc1ccccc1NC(=O)CN(C)C(=O)COc1cccc2cccnc12	-4	32*	-6	0	0	-10
COC(=O)CC1C(=O)NCCN1C(=O)c1cc(OC)c(OC)cc1OC (configuration not stated)	-15	-6	-8	0	0	30*
Cc1ccc(O)c(C(=O)c2cc(C#N)c(=O)n(-c3c(C)n(C)n(-c4ccccc4)c3=O)c2)c1	-28	16	-1	2	2	-9
COc1ccc(OCCOC(=O)CCS(=O)(=O)c2ccc(C)cc2)cc1	-16	13	-2	1	2	-9
CC(C)(C)c1cc(C(=O)NNc2cc(C(F)(F)F)ccc2Cl)n(Cc2ccccc2)n1	4	45*	-17	-1	1	-7
COc1ccccc1N/C(N)=N/c1nc(C)cc(C)n1	-26	1	7	2	2	-11
O=C1C2CSCN2C(=O)CN1CCCN1CCN(C(c2ccccc2)c2ccccc2)CC1 (configuration not stated)	-28	2	-4	0	0	-15
COc1ccc(N2CCN(S(=O)(=O)c3ccc(OC)c(C(=O)N4CCCC4)c3)CC2)cc1	-15	13	-1	1	0	-11
CCN(CC)S(=O)(=O)c1ccc(-c2ccc(S(=O)(=O)N(CC)CC)cc2)cc1	19	24	-21	7	6	41*
